# PubChem BioAssay AID624467 (The Scripps Research Institute Molecular Screening Center, 2012)
# Screen size: about 360,000 compounds; about 3,600 (1%) were called active. This is one part of a sample in which actives are shown more often than they occur. Unmarked numbers belong to inactive results.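 Rule for the calls: active = activation above the mean activation of all test compounds in the run plus 3 SD (cut at about 38% in these data); inactive = the rest.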
# Target: Trace amine-associated receptor 1 (Homo sapiens) (UniProt Q96RJ0)
# Sequence (Q96RJ0 whole entry, looked up): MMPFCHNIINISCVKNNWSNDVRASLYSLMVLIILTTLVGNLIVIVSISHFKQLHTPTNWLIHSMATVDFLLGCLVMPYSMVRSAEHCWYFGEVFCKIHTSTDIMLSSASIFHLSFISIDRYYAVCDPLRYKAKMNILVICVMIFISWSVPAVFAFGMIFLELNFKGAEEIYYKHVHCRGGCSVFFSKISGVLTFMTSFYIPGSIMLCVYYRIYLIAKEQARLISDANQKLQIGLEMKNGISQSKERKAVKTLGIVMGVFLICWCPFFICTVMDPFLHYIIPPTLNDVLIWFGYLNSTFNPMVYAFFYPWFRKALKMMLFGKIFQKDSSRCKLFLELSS
# Test: activators of TAAR1 calcium mobilization – Fluo-8 calcium fluorescence, CHO RD-HGA16 cells, primary screen (AID 624467)
# Details: CHO RD-HGA16 TAAR1, Fluo-8 calcium fluorescence; at 3 µM; hits give high values; vehicle wells 0%, saturating PEA agonist 100%
# Method in brief: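 Test system: RD-HGA16 (CHO) cells co-expressing Gα16 and hTAAR1; dosing: one-point dosing at 3 µM (nominal); timing: 17-24 h seeding, 75 min 37 °C dye, 30 min RT; signal: kinetic Fluo-8 calcium fluorescence; read-out basis: % activation relative to PEA EC100 response; controls: DMSO and PEA EC100; replicates: n 1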
row,Compound,activation
1,CC(C)(C)n1ncc2c(=O)n(Cc3ccc(Cl)cc3)cnc21,11.1%
2,C[C@H](CO)N1C[C@H](C)[C@@H](CN(C)C(=O)Nc2ccccc2F)OCc2cn(nn2)CCCC1=O,0.9%
3,CCC(Sc1nncn1C)C(=O)Nc1nnc(-c2ccc(Cl)cc2)s1 (stereo not drawn),0.73%
4,c1ccc2c(NC3C4CC5CC(C4)CC3C5)nc(N3CCOCC3)nc2c1 (stereo not drawn),28.9%
5,O=C(O)/C=C/c1ccc(S(=O)(=O)N2CCCCCC2)cc1,4.85%
6,CCN(CC)c1ccc2oc(=O)c(C)nc2c1,81% (active)
7,Cc1nc(C(=O)Nc2ccc(Cl)cc2)sc1C1(C)CC(c2ccccc2)=NO1 (stereo not drawn),5.24%
8,NC(=O)Nc1ccccc1C(=O)NCCc1ccccc1,10.1%
9,O=C(CSc1nc(-c2ccco2)cc(C(F)(F)F)n1)N1CCc2ccccc2C1,19.4%
10,Cc1ccc(Cn2c(C)c(C(=O)NCc3ccccc3C(F)(F)F)sc2=O)cc1,0.22%
11,CCCc1nnc(SCC(=O)N2C(C)CCCC2C)n1CC (stereo not drawn),7.54%
12,O=C(Cc1ccc(Cl)cc1)NC(=S)Nc1ccccc1O,138% (active)
13,CC(=O)c1ccc(Nc2nc(C(N)c3ccccc3)cs2)cc1 (stereo not drawn),4.52%
14,C[C@H](NC(=O)c1ccccc1)C(=O)OCC(=O)c1c[nH]c2ccccc12,70% (active)
15,CC(C)(C)NCc1cc(Br)ccc1OC1CCCC1,1.46%
16,OC(COc1ccccc1)CN1CCN(c2cccc(Cl)c2)CC1 (stereo not drawn),4.5%
17,CCC1=Nc2cc(C(=O)NCCCN3CCOCC3)ccc2Sc2ccc(Br)cc21,9.87%

row,Compound,activation
1,CCN(CC)C(=O)CS(=O)CC(=O)Nc1cc(OCCOC)c(Cl)cc1Cl (stereo not drawn),5.84%
2,O=C1NC[C@@H](c2ccccc2)OC(=O)[C@H](Cc2ccc(F)cc2)CC/C=C/C[C@H]1CC(=O)N(CCO)Cc1ccccc1,42.6% (active)
3,O=S(=O)(NCCc1ccccc1)c1ccccc1,15.9%
4,COc1ccc(NC(=O)C(=O)NCC(c2ccco2)N2CCc3ccccc3C2)cc1 (stereo not drawn),62.3% (active)
5,O=C(NCCCN1CCCCC1)c1ccc2c(c1)NC(=O)C(N1CCOCC1)S2 (stereo not drawn),3.95%
6,CCc1ccc(/C=N/NC(=O)c2nnn(-c3nonc3N)c2CN2CCc3ccccc32)cc1,4.17%
7,NC(c1csc(NC(=O)Nc2cccc(C(F)(F)F)c2)n1)C1CCCCC1 (stereo not drawn),39% (active)
8,O=C(Nc1ccc2ccccc2c1)/C(=C\c1ccc2c(c1)OCO2)NC(=O)c1ccco1,-0.26%
9,COc1ccccc1CCn1cnc(-c2ccccc2)c1C(C)C,8.43%
10,COCCCNC(=S)NC(=O)c1ccc([N+](=O)[O-])cc1,0.22%
11,CCCC1CCC(=NNC(=S)NCCc2ccccc2)CC1 (stereo not drawn),54.9% (active)
12,Nc1ncnc2c1ncn2[C@@H]1O[C@H](C(=O)N[C@@H](CCc2ccccc2)C(=O)NCC(=O)N2CCOCC2)[C@@H](O)[C@H]1O,0.02%
13,CCN(c1ccccc1)S(=O)(=O)c1cccc(C(=O)NCc2ccccc2CN2CCOCC2)c1,5.65%
14,CN(C)S(=O)(=O)N1CCC(Oc2cccc(C(=O)NCCCC3CCCC3)c2)CC1,11.3%
15,O=C(NCCC1=CCCCC1)c1ccc(-n2cncn2)cc1,1.68%
16,Cc1ccc2c(c1)NCC(C(=O)NC1CCC(C)CC1)O2 (stereo not drawn),-0.02%
